Assay results: ChEMBL document CHEMBL2380239, “Novel ROS-activated agents utilize a tethered amine to selectively target acute myeloid leukemia” (Bioorg Med Chem Lett, 2013)

Experiments:
HeLa = experiment: Cytotoxicity against human HeLa cells after 48 hrs by MTT assay; assay type: functional, cell-based
HT-29 = experiment: Growth inhibition of human HT-29 cells after 48 hrs by sulforhodamine B assay; assay type: functional; details: HT-29, 48 h
Method in brief: (§1)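 Run in the National Cancer Institute 60-cell-line panel screen. Viability was read by sulforhodamine B staining of total protein content, so it reflects cell number rather than metabolic activity. Values are reported as GI50.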

A498 = experiment: Growth inhibition of human A498 cells after 48 hrs by sulforhodamine B assay; assay type: functional; details: A498, 48 h; method in brief: as §1
[1] = Growth inhibition of human NCI-ADR-RES cells after 48 hrs by sulforhodamine B assay; assay type: functional; method in brief: as §1
RXF 393 = experiment: Growth inhibition of human RXF393 cells after 48 hrs by sulforhodamine B assay; assay type: functional; details: RXF 393, 48 h; method in brief: as §1
BT-549 = experiment: Growth inhibition of human BT549 cells after 48 hrs by sulforhodamine B assay; assay type: functional; details: BT-549, 48 h; method in brief: as §1
SNB-75 = experiment: Growth inhibition of human SNB75 cells after 48 hrs by sulforhodamine B assay; assay type: functional; details: SNB-75, 48 h
Method in brief: (§2)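 Run within the National Cancer Institute 60-cell-line panel. Viability was read by sulforhodamine B staining of total cellular protein, as a measure of cell number rather than metabolic activity. GI50 values were taken from the panel data.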

SF-268 = experiment: Growth inhibition of human SF268 cells after 48 hrs by sulforhodamine B assay; assay type: functional; details: SF-268, 48 h; method in brief: as §1
T47D = experiment: Growth inhibition of human T47D cells after 48 hrs by sulforhodamine B assay; assay type: functional; method in brief: as §2
SW-620 = experiment: Growth inhibition of human SW620 cells after 48 hrs by sulforhodamine B assay; assay type: functional; details: SW-620, 48 h; method in brief: as §2
HCT-116 = experiment: Growth inhibition of human HCT116 cells after 48 hrs by sulforhodamine B assay; assay type: functional; details: HCT-116, 48 h; method in brief: as §1
OVCAR-5 = experiment: Growth inhibition of human OVCAR5 cells after 48 hrs by sulforhodamine B assay; assay type: functional; details: OVCAR-5, 48 h; method in brief: as §1
HOP-62 = experiment: Growth inhibition of human HOP62 cells after 48 hrs by sulforhodamine B assay; assay type: functional; details: HOP-62, 48 h; method in brief: as §1
NCI-H322M = experiment: Growth inhibition of human NCI-H322M cells after 48 hrs by sulforhodamine B assay; assay type: functional; method in brief: as §1
UO-31 = experiment: Growth inhibition of human UO31 cells after 48 hrs by sulforhodamine B assay; assay type: functional; details: UO-31, 48 h; method in brief: as §2
SK-MEL-2 = experiment: Growth inhibition of human SK-MEL-2 cells after 48 hrs by sulforhodamine B assay; assay type: functional; details: SK-MEL-2, 48 h; method in brief: as §1
MCF7 = experiment: Growth inhibition of human MCF7 cells after 48 hrs by sulforhodamine B assay; assay type: functional; details: MCF7, 48 h; method in brief: as §1
NCI-H226 = experiment: Growth inhibition of human NCI-H226 cells after 48 hrs by sulforhodamine B assay; assay type: functional; details: NCI-H226, 48 h; method in brief: as §1
HOP-92 = experiment: Growth inhibition of human HOP92 cells after 48 hrs by sulforhodamine B assay; assay type: functional; details: HOP-92, 48 h; method in brief: as §1
SF-539 = experiment: Growth inhibition of human SF539 cells after 48 hrs by sulforhodamine B assay; assay type: functional; details: SF-539, 48 h; method in brief: as §1
MOLT-4 = experiment: Growth inhibition of human MOLT4 cells after 48 hrs by sulforhodamine B assay; assay type: functional; details: MOLT-4, 48 h; method in brief: as §1
NCI-H23 = experiment: Growth inhibition of human NCI-H23 cells after 48 hrs by sulforhodamine B assay; assay type: functional; details: NCI-H23, 48 h; method in brief: as §1
CAKI-1 = experiment: Growth inhibition of human CAKI-1 cells after 48 hrs by sulforhodamine B assay; assay type: functional; details: CAKI-1, 48 h; method in brief: as §1
KM12 = experiment: Growth inhibition of human KM12 cells after 48 hrs by sulforhodamine B assay; assay type: functional; details: KM12, 48 h; method in brief: as §1
PC-3 = experiment: Growth inhibition of human PC3 cells after 48 hrs by sulforhodamine B assay; assay type: functional; details: PC-3, 48 h; method in brief: as §1
RPMI-8226 = experiment: Growth inhibition of human RPMI8226 cells after 48 hrs by sulforhodamine B assay; assay type: functional; details: RPMI-8226, 48 h; method in brief: as §1
TK-10 = experiment: Growth inhibition of human TK10 cells after 48 hrs by sulforhodamine B assay; assay type: functional; details: TK-10, 48 h; method in brief: as §2
[2] = Cytotoxicity against human MA9.3 cells after 48 hrs by MTT assay; assay type: functional, cell-based
Method in brief: (§3)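 Non-transformed human CD34+ blood stem/progenitor cells from umbilical cord blood were run alongside MA9.3, an AML line made by introducing the MLL-AF9 oncogene into human CD34+ cells. IC50 was determined on each cell type. Therapeutic index is the ratio between the MA9.3 and CD34+ IC50 values.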

[3] = Growth inhibition of human HCC2998 cells after 48 hrs by sulforhodamine B assay; assay type: functional; details: HCC 2998, 48 h; method in brief: as §1
MDA-MB-468 = experiment: Growth inhibition of human MDA-MB-468 cells after 48 hrs by sulforhodamine B assay; assay type: functional; details: MDA-MB-468, 48 h; method in brief: as §1
LOX IMVI = experiment: Growth inhibition of human LOXIMVI cells after 48 hrs by sulforhodamine B assay; assay type: functional; method in brief: as §1
M14 = experiment: Growth inhibition of human M14 cells after 48 hrs by sulforhodamine B assay; assay type: functional; details: M14, 48 h; method in brief: as §1
SR = experiment: Growth inhibition of human SR cells after 48 hrs by sulforhodamine B assay; assay type: functional; method in brief: as §2
ACHN = experiment: Growth inhibition of human ACHN cells after 48 hrs by sulforhodamine B assay; assay type: functional; method in brief: as §1
A549 = experiment: Growth inhibition of human A549/ATCC cells after 48 hrs by sulforhodamine B assay; assay type: functional; details: A549, 48 h; method in brief: as §1
Hs-578T = experiment: Growth inhibition of human Hs578T cells after 48 hrs by sulforhodamine B assay; assay type: functional; method in brief: as §1
SK-OV-3 = experiment: Growth inhibition of human SKOV3 cells after 48 hrs by sulforhodamine B assay; assay type: functional; details: SK-OV-3, 48 h; method in brief: as §1
SK-MEL-5 = experiment: Growth inhibition of human SK-MEL-5 cells after 48 hrs by sulforhodamine B assay; assay type: functional; details: SK-MEL-5, 48 h; method in brief: as §1
OVCAR-8 = experiment: Growth inhibition of human OVCAR8 cells after 48 hrs by sulforhodamine B assay; assay type: functional; details: OVCAR-8, 48 h; method in brief: as §1
MDA-MB-231 = experiment: Growth inhibition of human MDA-MB-231 cells after 48 hrs by sulforhodamine B assay; assay type: functional; details: MDA-MB-231, 48 h; method in brief: as §1
[4] = Therapeutic index, ratio of IC50 for human CD34-positive blood stem/progenitor cells to IC50 for human MA9.3 cells; details: CD34-positive blood stem/progenitor cells versus MA9.3 cells, read-out: Ratio IC50
Method in brief: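 Cytotoxicity was measured in parallel on non-cancerous human CD34+ blood stem/progenitor cells (UCB) and on the MA9.3 AML line, which was made by introducing the MLL-AF9 oncogene into human CD34+ cells. The index is IC50 in CD34+ cells divided by IC50 in MA9.3, reported as mean ± error.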

HL-60(TB) = experiment: Growth inhibition of human HL-60(TB) cells after 48 hrs by sulforhodamine B assay; assay type: functional; details: HL-60, 48 h
Method in brief: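 Tested through the National Cancer Institute's NCI-60 cell line panel screen. Viability was read by sulforhodamine B staining, which measures total cellular protein and so reflects cell number rather than metabolic activity. The value is reported as GI50.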

NCI-H522 = experiment: Growth inhibition of human NCI-H522 cells after 48 hrs by sulforhodamine B assay; assay type: functional; details: NCI-H522, 48 h; method in brief: as §1
UACC-62 = experiment: Growth inhibition of human UACC62 cells after 48 hrs by sulforhodamine B assay; assay type: functional; details: UACC-62, 48 h; method in brief: as §2
COLO 205 = experiment: Growth inhibition of human COLO205 cells after 48 hrs by sulforhodamine B assay; assay type: functional; details: COLO 205, 48 h; method in brief: as §1
[5] = Cytotoxicity against human CD34-positive blood stem/progenitor cells after 48 hrs by MTT assay; assay type: cell-based; method in brief: as §3
OVCAR-4 = experiment: Growth inhibition of human OVCAR4 cells after 48 hrs by sulforhodamine B assay; assay type: functional; details: OVCAR-4, 48 h; method in brief: as §1
SNB-19 = experiment: Growth inhibition of human SNB19 cells after 48 hrs by sulforhodamine B assay; assay type: functional; details: SNB-19, 48 h; method in brief: as §2
U-251 = experiment: Growth inhibition of human U251 cells after 48 hrs by sulforhodamine B assay; assay type: functional; details: U-251, 48 h; method in brief: as §2
MDA-MB-435 = experiment: Growth inhibition of human MDA-MB-435 cells after 48 hrs by sulforhodamine B assay; assay type: functional; details: MDA-MB-435, 48 h; method in brief: as §1
SN12C = experiment: Growth inhibition of human SN12C cells after 48 hrs by sulforhodamine B assay; assay type: functional; method in brief: as §2
IGROV-1 = experiment: Growth inhibition of human IGROV1 cells after 48 hrs by sulforhodamine B assay; assay type: functional; details: IGROV-1, 48 h; method in brief: as §1
UACC-257 = experiment: Growth inhibition of human UACC257 cells after 48 hrs by sulforhodamine B assay; assay type: functional; details: UACC-257, 48 h; method in brief: as §2
CCRF-CEM = experiment: Growth inhibition of human CCRF-CEM cells after 48 hrs by sulforhodamine B assay; assay type: functional; method in brief: as §1
OVCAR-3 = experiment: Growth inhibition of human OVCAR3 cells after 48 hrs by sulforhodamine B assay; assay type: functional; details: OVCAR-3, 48 h; method in brief: as §1
HCT-15 = experiment: Growth inhibition of human HCT15 cells after 48 hrs by sulforhodamine B assay; assay type: functional; details: HCT-15, 48 h; method in brief: as §1
SK-MEL-28 = experiment: Growth inhibition of human SK-MEL-28 cells after 48 hrs by sulforhodamine B assay; assay type: functional; details: SK-MEL-28, 48 h; method in brief: as §1
DU-145 = experiment: Growth inhibition of human DU145 cells after 48 hrs by sulforhodamine B assay; assay type: functional; details: DU-145, 48 h; method in brief: as §1
786-0 = experiment: Growth inhibition of human 786-0 cells after 48 hrs by sulforhodamine B assay; assay type: functional; details: 786-0, 48 h; method in brief: as §1

CCN(CCCOc1ccc(O)cc1)c1ccccc1
IC50 (HeLa): 14000 nM

CN(CCCOc1ccc(O)cc1)c1ccccc1
GI50 (HT-29): 5600 nM
GI50 (A498): 2600 nM
GI50 [1]: 1500 nM
GI50 (RXF 393): 2100 nM
IC50 (HeLa): 9000 nM
GI50 (BT-549): 1700 nM
GI50 (SNB-75): 3000 nM
GI50 (SF-268): 2200 nM
GI50 (T47D): 4600 nM
GI50 (SW-620): 1300 nM
GI50 (HCT-116): 3500 nM
GI50 (OVCAR-5): 7800 nM
GI50 (HOP-62): 10500 nM
GI50 (NCI-H322M): 12600 nM
GI50 (UO-31): 400 nM
GI50 (SK-MEL-2): 10500 nM
GI50 (MCF7): 2600 nM
GI50 (NCI-H226): 10500 nM
GI50 (HOP-92): 500 nM
GI50 (SF-539): 600 nM
GI50 (MOLT-4): 2000 nM
GI50 (NCI-H23): 3000 nM
GI50 (CAKI-1): 300 nM
GI50 (KM12): 4300 nM
GI50 (PC-3): 2100 nM
GI50 (RPMI-8226): 1200 nM
GI50 (TK-10): 8300 nM
IC50 [2]: 700 nM
GI50 [3]: 11200 nM
GI50 (MDA-MB-468): 3300 nM
GI50 (LOX IMVI): 2800 nM
GI50 (M14): 1700 nM
GI50 (SR): 2500 nM
GI50 (ACHN): 300 nM
GI50 (A549): 2200 nM
GI50 (Hs-578T): 3100 nM
GI50 (SK-OV-3): 11500 nM
GI50 (SK-MEL-5): 2100 nM
GI50 (OVCAR-8): 1500 nM
GI50 (MDA-MB-231): 6900 nM
selectivity ratio [4]: 7.7
GI50 (HL-60(TB)): 900 nM
GI50 (NCI-H522): 2800 nM
GI50 (UACC-62): 2100 nM
GI50 (COLO 205): 13800 nM
IC50 [5]: 5400 nM
GI50 (OVCAR-4): 11700 nM
GI50 (SNB-19): 7900 nM
GI50 (U-251): 1700 nM
GI50 (MDA-MB-435): 6600 nM
GI50 (SN12C): 3100 nM
GI50 (IGROV-1): 4100 nM
GI50 (UACC-257): 8100 nM
GI50 (CCRF-CEM): 300 nM
GI50 (OVCAR-3): 4000 nM
GI50 (HCT-15): 3500 nM
GI50 (SK-MEL-28): 12300 nM
GI50 (DU-145): 2800 nM
GI50 (786-0): 1900 nM
